We go through two compounds from ChEMBL document CHEMBL1687796, “Synthesis and spectrum of the neoglycoside ACHN-490” (2010).

The test system of experiment [1] is Staphylococcus aureus. The experiment can be described thus: microbe, parasite or virus in culture. The note with it: ATCC 29213.
Experiment [2] deals with Klebsiella pneumoniae. Put plainly: Antibacterial activity against aminoglycoside-resistant Klebsiella pneumoniae expressing AAC(6')-1 by broth microdilution method. The experiment is classed as functional. An outline of the steps: (§1)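 Clinical aminoglycoside-resistant isolates were each carrying a single aminoglycoside-modifying enzyme. […] MICs were determined by CLSI broth microdilution.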
(Broth dilution looks for growth in wells or tubes with falling amounts of substance.)

Experiment [3] has as its system Acinetobacter sp. The experiment can be described thus: Antibacterial activity against Acinetobacter spp. by broth microdilution method. The format is functional. An outline of the steps:
(§2)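 MICs were determined by CLSI broth microdilution against clinical isolate panels that included aminoglycoside-resistant isolates. […] MIC90 was derived per group and not calculated when n was <10. Imipenem, ceftobiprole, ciprofloxacin and tigecycline MICs were also determined for the resistant isolates.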

Experiment [4] relates to Escherichia coli. Put plainly: Antibacterial activity against aminoglycoside-resistant Escherichia coli expressing APH(3')-1b by broth microdilution method.
The subject of experiment [5] is Klebsiella pneumoniae. Put plainly: Antibacterial activity against aminoglycoside-resistant Klebsiella pneumoniae expressing AAC(3)-1 by broth microdilution method. The experiment is classed as functional. An outline of the steps:
as §1

Experiment [6] has as its system Serratia marcescens. Put plainly: Antibacterial activity against aminoglycoside-resistant Serratia marcescens expressing ANT(2''), AAC(6') by broth microdilution method. The experiment is classed as functional. An outline of the steps:
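MICs were measured by broth microdilution following CLSI guidance. The strains formed a 25-strain screening panel with diverse aminoglycoside resistance mechanisms. The panel included Gram-negative and S. aureus strains carrying key aminoglycoside-modifying enzymes, strains with altered permeability or efflux, and an armA ribosomal methyltransferase strain.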

Experiment [7] has as its system Providencia stuartii. The experiment can be described thus: Antibacterial activity against aminoglycoside-resistant Providencia stuartii expressing AAC(2')-1 by broth microdilution method.
Experiment [8] has as its system Pseudomonas aeruginosa. The experiment can be described thus: Antibacterial activity against aminoglycoside-resistant Pseudomonas aeruginosa expressing ANT(2'')-1 by broth microdilution method. The format is functional. An outline of the steps: as §1
Experiment [9] has as its system Escherichia coli. The experiment can be described thus: Antibacterial activity against aminoglycoside-resistant Escherichia coli expressing ANT(6')-1 by broth microdilution method. The format is functional. An outline of the steps:
as §1

Experiment [10] relates to Acinetobacter baumannii. Put plainly: Antibacterial activity against aminoglycoside-resistant Acinetobacter baumannii expressing APH(3')-6 by broth microdilution method. The experiment is classed as functional. An outline of the steps: as §1
Experiment [11] has as its system Klebsiella pneumoniae. Put plainly: Antibacterial activity against aminoglycoside-resistant Klebsiella pneumoniae expressing ANT(2'')-I by broth microdilution method.
Experiment [12] deals with Escherichia coli. Put plainly: Antibacterial activity against aminoglycoside-resistant Escherichia coli expressing AAC(3)-2 by broth microdilution method.
Experiment [13] concerns Staphylococcus aureus. Put plainly: Antibacterial activity against aminoglycoside-resistant Staphylococcus aureus expressing APH(2'') + AAC(6')-1 by broth microdilution method. The format is functional. In short, it runs like this: as §1
Experiment [14] relates to Pseudomonas aeruginosa. Put plainly: Antibacterial activity against Pseudomonas aeruginosa expressing AAC(6')-2 by broth microdilution method. The format is functional.
Experiment [15] concerns Staphylococcus epidermidis. The experiment can be described thus: Antibacterial activity against aminoglycoside-resistant Staphylococcus epidermidis expressing APH(3')-3 by broth microdilution method. The experiment is classed as functional.
The test system of experiment [16] is Pseudomonas aeruginosa. Put plainly: Antibacterial activity against Pseudomonas aeruginosa expressing AAC(3)-1 by broth microdilution method. The format is functional.
In experiment [17] the test system is Staphylococcus epidermidis. Put plainly: Antibacterial activity against aminoglycoside-resistant Staphylococcus epidermidis expressing ANT(4',4'')-2 by broth microdilution method. The experiment is classed as functional. In short, it runs like this:
as §1

Experiment [18] relates to Escherichia coli. The experiment can be described thus: Antibacterial activity against aminoglycoside-resistant Escherichia coli expressing AAC(6')-1 by broth microdilution method. The experiment is classed as functional. An outline of the steps:
as §1

In experiment [19] the test system is Proteus mirabilis. Put plainly: Antibacterial activity against Proteus mirabilis by broth microdilution method. The experiment is classed as functional. In short, it runs like this:
as §2

For experiment [20], the system named is Escherichia coli. Put plainly: Antibacterial activity against aminoglycoside-resistant Escherichia coli expressing AAC(3)-IVa by broth microdilution method.
The test system of experiment [21] is Escherichia coli. The experiment can be described thus: Antibacterial activity against aminoglycoside-resistant Escherichia coli expressing ANT(3)-2 by broth microdilution method. The experiment is classed as functional. In short, it runs like this: as §1

Values after ≈ are worked out from the molar mass of the structure shown. Some results are limits rather than exact numbers.

On to `NCC[C@H](O)C(=O)N[C@@H]1C[C@H](N)[C@@H](O[C@H]2O[C@H](CN)[C@@H](O)[C@H](O)[C@H]2O)[C@H](O)[C@H]1O[C@H]1O[C@H](CO)[C@@H](O)[C@H](N)[C@H]1O` [AMIKACIN], for which the MIC was 4 µg/mL (≈ 6.83 µM) in experiment [1]; 30 µg/mL (≈ 51.2 µM) in experiment [2]; 0.5 µg/mL (≈ 0.854 µM) in experiment [4]; 4 µg/mL (≈ 6.83 µM) in [5]; 8 µg/mL (≈ 13.7 µM) in experiment [6]; 8 µg/mL (≈ 13.7 µM) in experiment [7]. For the same compound, the MIC was 8 µg/mL (≈ 13.7 µM) in experiment [8]; 32 µg/mL (≈ 54.6 µM) in experiment [9]; over 64 µg/mL in experiment [10]; 2 µg/mL (≈ 3.42 µM) in [11]; 4 µg/mL (≈ 6.83 µM) in experiment [12]; 18 µg/mL in experiment [13]. Further, the MIC worked out at 4 µg/mL (≈ 6.83 µM) in [14]; 4 µg/mL (≈ 6.83 µM) in experiment [15]; 4 µg/mL (≈ 6.83 µM) in experiment [16]; 13 µg/mL (≈ 22.2 µM) in experiment [17]; 30 µg/mL (≈ 51.2 µM) in experiment [18]; 4 µg/mL (≈ 6.83 µM) in [20]. Moreover, the figures for the MIC50 in experiment [3] and in [19] were over 64 µg/mL and 8 µg/mL (≈ 13.7 µM), respectively. In addition, the MIC90 was over 64 µg/mL in experiment [3] and 64 µg/mL (≈ 109 µM) in experiment [19].

With `CN[C@@H]1[C@@H](O)[C@@H](O[C@@H]2[C@@H](O)[C@H](O[C@H]3OC(CNCCO)=CC[C@H]3N)[C@@H](N)C[C@H]2NC(=O)[C@@H](O)CCN)OC[C@]1(C)O` [PLAZOMICIN], the MIC in experiment [1] was 1 µg/mL (≈ 1.69 µM); in [2], 1 µg/mL (≈ 1.69 µM); in experiment [4], 0.25 µg/mL (≈ 0.422 µM); in experiment [5], 1 µg/mL (≈ 1.69 µM); in experiment [6], 2 µg/mL (≈ 3.37 µM); in experiment [7] it was over 64 µg/mL. Further, the MIC in [8] was determined as 3 µg/mL (≈ 5.06 µM); in [9], 0.25 µg/mL (≈ 0.422 µM); in experiment [10] it was 3 µg/mL (≈ 5.06 µM); in experiment [11] it was 1 µg/mL (≈ 1.69 µM); in experiment [13], 1 µg/mL; in experiment [14], 2 µg/mL (≈ 3.37 µM). Also, the MIC was 1 µg/mL (≈ 1.69 µM) in experiment [15]; 8 µg/mL (≈ 13.5 µM) in [16]; 1 µg/mL (≈ 1.69 µM) in [17]; 1 µg/mL (≈ 1.69 µM) in experiment [18]; 2 µg/mL (≈ 3.37 µM) in experiment [21]; 1 µg/mL (≈ 1.69 µM) in experiment [20]. The MIC50 in experiment [3] turned out to be 16 µg/mL (≈ 27 µM); in [19], 4 µg/mL (≈ 6.75 µM). Moreover, the MIC90 in experiment [3] stood at 32 µg/mL (≈ 54 µM); in [19], 8 µg/mL (≈ 13.5 µM).

The MIC50 is an inhibitory concentration at the 50% level, which refers to growth in some studies and to a panel of isolates in others. The low end stands for greater potency, the high end for weaker potency. The term MIC90 denotes an inhibitory concentration at the 90% level, which refers to growth in some studies and to a panel of isolates in others. The low end stands for higher susceptibility, the high end for lower susceptibility.
